Our source for the IC50 values is ChEMBL document CHEMBL3232810, “Synthesis, biological evaluation and 3D-QSAR studies of new chalcone derivatives as inhibitors of human P-glycoprotein” (Bioorg Med Chem, 2014).

One may read the IC50 as the concentration that inhibits the measured activity by half.

The test concerns the target ATP-dependent translocase ABCB1 (Homo sapiens, UniProt P08183). Kind of test: Inhibition of P-gp-mediated daunorubicin efflux in human CCRF-CEM/VCR1000 cells measured within 1 hr by FACS flow cytometry. Summed up:
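CCRF vcr1000 cells kept in RPMI 1640 with 10% FCS and 1000 ng/mL vincristine; vincristine washed out 1 week before use. Cells at 1×10⁶/mL were preloaded with daunorubicin (3 µmol/L final), 30 min, 37 °C. After pelleting they were resuspended in warm medium with inhibitor, eight concentrations (1:3 serial), top 20–200 µM. Aliquots at 0, 60, 120, 180 and 240 s went into ice-cold stop solution (5 µmol/L GPV31 final). Initial efflux rates came from linear regression, and IC50 from a Hill-equation fit of rate versus concentration.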
Background: A flow cytometer gives signals particle by particle.

ATP-dependent translocase ABCB1, sequence (P08183 whole entry): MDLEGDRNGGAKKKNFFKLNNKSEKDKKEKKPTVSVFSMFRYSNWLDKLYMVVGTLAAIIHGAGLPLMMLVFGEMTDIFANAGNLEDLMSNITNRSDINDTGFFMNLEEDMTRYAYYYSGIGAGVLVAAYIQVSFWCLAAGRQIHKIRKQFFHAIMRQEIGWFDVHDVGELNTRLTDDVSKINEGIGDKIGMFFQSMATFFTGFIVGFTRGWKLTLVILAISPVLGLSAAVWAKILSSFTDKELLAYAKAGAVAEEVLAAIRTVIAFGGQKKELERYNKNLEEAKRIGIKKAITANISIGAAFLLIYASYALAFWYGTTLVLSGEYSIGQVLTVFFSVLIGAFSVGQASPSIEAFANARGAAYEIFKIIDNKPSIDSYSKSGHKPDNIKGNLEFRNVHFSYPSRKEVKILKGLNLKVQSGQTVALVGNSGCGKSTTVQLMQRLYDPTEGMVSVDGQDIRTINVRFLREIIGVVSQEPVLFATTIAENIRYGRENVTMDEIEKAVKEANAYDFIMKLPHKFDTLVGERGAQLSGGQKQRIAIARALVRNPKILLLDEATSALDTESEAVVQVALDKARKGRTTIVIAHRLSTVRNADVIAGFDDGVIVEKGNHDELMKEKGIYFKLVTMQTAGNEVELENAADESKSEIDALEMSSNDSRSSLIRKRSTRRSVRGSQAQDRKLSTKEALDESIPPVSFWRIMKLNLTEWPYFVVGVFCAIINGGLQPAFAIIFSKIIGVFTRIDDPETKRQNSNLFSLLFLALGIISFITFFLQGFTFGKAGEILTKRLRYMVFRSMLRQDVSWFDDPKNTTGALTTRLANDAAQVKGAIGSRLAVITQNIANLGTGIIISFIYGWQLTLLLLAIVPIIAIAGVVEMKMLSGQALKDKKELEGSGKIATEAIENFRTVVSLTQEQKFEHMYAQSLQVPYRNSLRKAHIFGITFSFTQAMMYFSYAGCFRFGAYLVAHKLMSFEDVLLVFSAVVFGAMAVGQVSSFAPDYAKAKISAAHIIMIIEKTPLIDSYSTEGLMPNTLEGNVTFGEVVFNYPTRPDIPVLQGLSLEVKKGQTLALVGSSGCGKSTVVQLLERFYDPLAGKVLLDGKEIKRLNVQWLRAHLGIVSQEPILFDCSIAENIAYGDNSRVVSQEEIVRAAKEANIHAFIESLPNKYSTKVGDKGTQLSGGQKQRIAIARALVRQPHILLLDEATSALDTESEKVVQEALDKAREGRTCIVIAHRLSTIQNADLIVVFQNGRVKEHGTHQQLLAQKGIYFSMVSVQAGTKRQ

For `COc1cc2c(cc1OC)C(=O)/C(=C/c1ccc(N(C)C)cc1)C2`, half-maximal inhibition (IC50) required 0.13 µM. In other words, the sub-micromolar range.
For the compound `COc1ccc2c(c1)CC/C(=C\C=C\c1cc(OC)c(OC)c(OC)c1)C2=O`, the midpoint of inhibition, the IC50, lay at 1.74 µM.
Take `COc1ccccc1C(=O)/C=C/c1c(C)cc(C)cc1C`: it took 8.51 µM to reach half-maximal inhibition (IC50).
Compound `COc1ccc(C(=O)/C=C/c2ccc(OC)c3ccccc23)cc1OC` showed a half-inhibitory concentration (IC50) of 2.75 µM.
For `COc1ccccc1/C=C/C=C/C(=O)c1cc(OC)c(OC)c(OC)c1` the value was 1.38 µM.
For `COc1ccccc1/C=C/C=C/C(=O)c1cc(OC)c(O)c(OC)c1` the value was 12 µM; for `COc1cc(C(=O)/C=C/c2ccccc2SC)cc(OC)c1OC`, 0.65 µM.
Turning to `COc1cc(C(=O)/C=C/C=C/c2ccccc2SC)cc(OC)c1OC`, the IC50 is 0.87 µM. This IC50 and that of the compound before are within 1.5-fold of each other.
For `COc1cc2c(cc1OC)C(=O)/C(=C/C=C/c1ccc(N(C)C)cc1)C2` the value was 0.04 µM; for `COc1ccc2c(c1)CC/C(=C\c1ccc3ccccc3c1)C2=O`, 3.55 µM; for `COc1cc2c(cc1OC)C(=O)/C(=C/C=C/c1cc(OC)c(OC)c(OC)c1)CC2`, 0.14 µM.
For `COc1ccc2c(c1)C(=O)/C(=C/C=C/c1cc(OC)c(OC)c(OC)c1)C2` the value was 1.15 µM.
For `COc1cc(/C=C/C=C2\Cc3ccc(OC)c(OC)c3C2=O)cc(OC)c1OC` the value was 2.63 µM; for `COc1cc(/C=C/C=C2\Cc3ccc(OC)c(OC)c3C2=O)ccc1O`, 2.33 µM; for `COc1ccc2c(c1)C/C(=C\C=C\c1ccccc1OC)C2=O`, 3.89 µM.
In turn, `COc1cc(C(=O)/C=C/c2ccc(C(=O)O)cc2)cc(OC)c1OC` showed an IC50 of 141 µM.
For `COc1ccc(C(=O)/C=C/c2cccc(/C=C/C(=O)c3ccc(OC)c(OC)c3)c2)cc1OC` the value was 0.14 µM; for `COc1cc(C(=O)/C=C/c2cccc(/C=C/C(=O)c3cc(OC)c(OC)c(OC)c3)c2)cc(OC)c1OC`, 0.12 µM.
`COc1cc(/C=C/C(=O)c2cccc(C(=O)/C=C/c3cc(OC)c(OC)c(OC)c3)c2)cc(OC)c1OC`: the IC50 was found to be 0.14 µM. This IC50 and that of the compound before are within 1.5-fold of each other.
Consider `COc1cc(/C=C/C=C/C(=O)c2cccc(C(=O)/C=C/C=C/c3cc(OC)c(OC)c(OC)c3)c2)cc(OC)c1OC`, for which half-maximal inhibition (IC50) required 0.06 µM.
In the case of `COC(=O)C1=C(O)/C(=C/C=C/c2ccccc2OC)CCC1`, the IC50 worked out at 20.4 µM.
